Values joined by “and” are separate entries in the source; they are usually repeats but may differ in a detail not shown here. Equal values may be shown once.
Tests used:
Assay type in all cases: functional
[1] = test system: Mus musculus; test: In vivo antitumor activity against p-388 lymphocytic leukemia in mice at 25 mg/kg
Procedure, shortened: (§1)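 Murine P388 lymphocytic leukemia model tested by the National Cancer Institute. Compound given once daily for 9 days; activity expressed as T/C.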

[2] = test system: Schistosoma mansoni; test: Incorporation of 1.1 M *10e6 [3H]uridine in hycanthone(HC) resistant Schistosoma mansoni
Procedure, shortened: (§2)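 Adult HC-resistant S. mansoni were treated in vitro, and [3H]uridine incorporation by the worms was measured. Values are % of control. Concentrations are given in M × 10^6.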

[3] = test system: Mus musculus; test: In vivo antitumor activity against p-388 lymphocytic leukemia in mice at 12.5 mg/kg; procedure, shortened: as §1
[4] = test system: Schistosoma mansoni; test: Incorporation of 5.5 M*10e6 [3H]uridine in hycanthone(HC) resistant Schistosoma mansoni; procedure, shortened: as §2
[5] = test system: Schistosoma mansoni; test: Incorporation of 5.5M*10e6 [3H]uridine in hycanthone(HC) sensitive Schistosoma mansoni
[6] = test system: Mus musculus; test: In vivo antitumor activity against p-388 lymphocytic leukemia in mice at 6.25 mg/kg; procedure, shortened: as §1
[7] = test system: Schistosoma mansoni; test: Incorporation of 1.1 M *10e6 [3H]uridine in hycanthone(HC) sensitive Schistosoma mansoni
[8] = test system: Mus musculus; test: In vivo antitumor activity against p-388 lymphocytic leukemia in mice at 3.12 mg/kg; procedure, shortened: as §1
[9] = test system: Schistosoma mansoni; test: Day 50% survival of worms in culture of HC sensitive Schistosoma mansoni
[10] = test system: Schistosoma mansoni; test: Day 50% survival of worms in culture of HC resistant Schistosoma mansoni at 5.2*10e6M
Procedure, shortened: (§3)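 Adult HC-resistant S. mansoni were exposed in vitro and kept in culture. The value is the day by which 50% of worms were dead. Cultures were ended at different times in different experiments. Concentrations are given in M × 10^6.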

[11] = test system: Schistosoma mansoni; test: Incorporation of 5.2*10e6M [3H]-uridine in hycanthone(HC) sensitive Schistosoma mansoni
[12] = test system: Schistosoma mansoni; test: Day 50% survival of worms in culture of HC resistant Schistosoma mansoni at 1.3 *10e6 M; procedure, shortened: as §3
[13] = test system: Schistosoma mansoni; test: Day 50% survival of worms in culture of HC sensitive Schistosoma mansoni at 1.3 *10e6 M
[14] = test system: Schistosoma mansoni; test: Incorporation of 2.6 *10e6 M [3H]uridine in hycanthone(HC) resistant Schistosoma mansoni; procedure, shortened: as §2
[15] = test system: Schistosoma mansoni; test: Incorporation of 5.2*10e6M [3H]uridine in hycanthone(HC) resistant Schistosoma mansoni; procedure, shortened: as §2
[16] = test system: Schistosoma mansoni; test: Incorporation of 1.3 *10e6 M [3H]uridine in hycanthone(HC) sensitive Schistosoma mansoni
[17] = test system: Schistosoma mansoni; test: Incorporation of 2.6 *10e6 M [3H]uridine in hycanthone(HC) sensitive Schistosoma mansoni
[18] = test system: Schistosoma mansoni; test: Incorporation of 1.3 *10e6 M [3H]uridine in hycanthone(HC) resistant Schistosoma mansoni; procedure, shortened: as §2
[19] = test system: Schistosoma mansoni; test: Day 50% survival of worms in culture of HC resistant Schistosoma mansoni; procedure, shortened: as §3
[20] = test system: Schistosoma mansoni; test: Incorporation of 1.2 M *10e6 [3H]uridine in hycanthone(HC) resistant Schistosoma mansoni; procedure, shortened: as §2
[21] = test system: Schistosoma mansoni; test: Incorporation of 1.2 M *10e6 [3H]uridine in hycanthone(HC) sensitive Schistosoma mansoni
[22] = test system: Mus musculus; test: In vivo antitumor activity against p-388 lymphocytic leukemia in mice at 20 mg/kg; procedure, shortened: as §1
[23] = test system: Mus musculus; test: In vivo antitumor activity against p-388 lymphocytic leukemia in mice at 10 mg/kg; procedure, shortened: as §1
[24] = test system: Schistosoma mansoni; test: Incorporation of 6M*10e6 [3H]uridine in hycanthone(HC) resistant Schistosoma mansoni; procedure, shortened: as §2
[25] = test system: Schistosoma mansoni; test: Incorporation of 6M*10e6 [3H]uridine in hycanthone(HC) sensitive Schistosoma mansoni
[26] = test system: Mus musculus; test: In vivo antitumor activity against p-388 lymphocytic leukemia in mice at 5 mg/kg; procedure, shortened: as §1
[27] = test system: Mus musculus; test: In vivo antitumor activity against p-388 lymphocytic leukemia in mice at 2.5 mg/kg; procedure, shortened: as §1

Q: With `CCCCNC(=O)OCc1ccc(NCCN(CC)CC)c2c(=O)c3ccccc3sc12` as the compound, how does the T/C [1] read?
A: 129%

Q: And the Control [2]?
A: 100%

Q: And the T/C [3]?
A: 104%

Q: And the Control [4]?
A: 100%

Q: And the Control [5]?
A: 31%

Q: What about the T/C [6] of the same compound?
A: 135%

Q: What about the Control [7] of the same compound?
A: 34%

Q: And the T/C [8]?
A: 119%

Q: What about the Effect [9] of the same compound?
A: >12 days

Q: Which Effect [10] does the source give for `CN(C)CCNc1ccc(CO)c2sc3ccc(O)cc3c(=O)c12` here?
A: >12 days

Q: And the Control [11]?
A: 23%

Q: What about the Effect [12] of the same compound?
A: >12 days

Q: And the Effect [13]?
A: 9 days

Q: And the Control [14]?
A: 108%

Q: What about the Control [15] of the same compound?
A: 91%

Q: And the Control [16]?
A: 43%

Q: What about the Control [17] of the same compound?
A: 20%

Q: What about the Control [18] of the same compound?
A: 96%

Q: Which Effect [19] does the source give for `CCN(CC)CCNc1ccc(COC(=O)OC)c2sc3ccccc3c(=O)c12` here?
A: 13 days and 6 days

Q: What about the Control [20] of the same compound?
A: 80%

Q: And the Control [21]?
A: 32%

Q: And the T/C [22]?
A: 122%

Q: And the T/C [23]?
A: 124%

Q: And the Control [24]?
A: 28%

Q: What about the Control [25] of the same compound?
A: 6%

Q: What about the T/C [26] of the same compound?
A: 124%

Q: What about the Effect [9] of the same compound?
A: 7 days and 6 days

Q: What about the T/C [27] of the same compound?
A: 118%

Reference: ChEMBL document CHEMBL1124248, “Preparation and antischistosomal and antitumor activity of hycanthone and some of its congeners. Evidence for the mode of action of hycanthone” (1988)
